The record followed here is ChEMBL document CHEMBL1681705, “Optimisation of ITK inhibitors through successive iterative design cycles” (Bioorg Med Chem Lett, 2011).

The target of assay [1] is Interleukin-1 receptor-associated kinase 1 (Homo sapiens) (UniProt P51617). As to the kind of experiment: Inhibition of IRAK1 at 1 uM. An outline of the steps:
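Single-point profiling in a panel of 108 kinases. Each selected inhibitor was tested at two concentrations, 0.1 and 1.0 micromolar. Values are reported as inhibition at each concentration.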

Assay [2] can be described thus: Inhibition of MAPK2 at 1 uM. As to conditions: values are per cent of control.
The nature of assay [3]: Inhibition of PKA at 1 uM; values are per cent of control.
Assay [4] has as its target Hepatocyte growth factor receptor (Homo sapiens) (UniProt P08581). Briefly: Inhibition of Met at 0.1 uM; values are per cent of control.
The target in assay [5] is T1, Calcium/calmodulin-dependent protein kinase type IV (Homo sapiens) (UniProt Q16566).
T1 sequence (whole entry): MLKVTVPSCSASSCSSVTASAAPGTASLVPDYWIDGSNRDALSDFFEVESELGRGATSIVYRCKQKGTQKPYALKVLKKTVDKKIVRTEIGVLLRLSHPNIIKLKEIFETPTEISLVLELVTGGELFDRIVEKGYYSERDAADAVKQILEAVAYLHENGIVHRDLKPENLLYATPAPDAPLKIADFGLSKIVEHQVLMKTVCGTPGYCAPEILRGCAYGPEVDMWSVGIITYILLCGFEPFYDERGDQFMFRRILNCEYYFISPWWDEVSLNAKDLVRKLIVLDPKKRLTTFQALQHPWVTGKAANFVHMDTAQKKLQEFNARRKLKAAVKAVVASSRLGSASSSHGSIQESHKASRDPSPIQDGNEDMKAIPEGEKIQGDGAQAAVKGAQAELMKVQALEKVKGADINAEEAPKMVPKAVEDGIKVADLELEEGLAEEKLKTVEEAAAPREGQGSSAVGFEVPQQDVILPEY
Briefly: Inhibition of CaMK4 at 1 uM; values are per cent of control.

Assay [6] addresses T2, Ephrin type-B receptor 1 (Homo sapiens) (UniProt P54762).
T2 sequence (whole entry): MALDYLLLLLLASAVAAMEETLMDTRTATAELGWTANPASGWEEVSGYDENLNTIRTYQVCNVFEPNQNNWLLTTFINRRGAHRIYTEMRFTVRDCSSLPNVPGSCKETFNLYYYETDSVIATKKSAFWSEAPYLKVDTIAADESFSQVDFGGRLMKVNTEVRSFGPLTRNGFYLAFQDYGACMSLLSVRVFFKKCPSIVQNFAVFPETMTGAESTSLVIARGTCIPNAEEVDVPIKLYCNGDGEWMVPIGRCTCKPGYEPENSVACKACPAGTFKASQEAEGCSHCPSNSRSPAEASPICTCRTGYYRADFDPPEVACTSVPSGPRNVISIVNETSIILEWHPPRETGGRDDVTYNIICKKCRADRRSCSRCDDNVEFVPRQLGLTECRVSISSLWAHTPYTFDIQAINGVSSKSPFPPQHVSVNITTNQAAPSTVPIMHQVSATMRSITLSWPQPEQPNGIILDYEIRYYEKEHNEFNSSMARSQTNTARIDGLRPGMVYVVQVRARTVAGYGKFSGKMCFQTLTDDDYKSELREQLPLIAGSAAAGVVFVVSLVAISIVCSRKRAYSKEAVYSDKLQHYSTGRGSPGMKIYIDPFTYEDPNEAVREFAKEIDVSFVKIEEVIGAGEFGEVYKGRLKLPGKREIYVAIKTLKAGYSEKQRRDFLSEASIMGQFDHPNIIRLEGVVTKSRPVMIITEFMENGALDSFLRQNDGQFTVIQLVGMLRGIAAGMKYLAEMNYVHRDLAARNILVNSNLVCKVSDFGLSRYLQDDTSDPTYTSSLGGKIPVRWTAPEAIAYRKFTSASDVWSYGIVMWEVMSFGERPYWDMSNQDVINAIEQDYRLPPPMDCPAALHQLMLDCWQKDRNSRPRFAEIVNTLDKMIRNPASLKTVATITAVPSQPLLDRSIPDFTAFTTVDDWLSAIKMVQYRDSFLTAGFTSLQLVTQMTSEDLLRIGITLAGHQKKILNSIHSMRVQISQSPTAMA
As to the kind of experiment: Inhibition of EphB1 at 1 uM; values are per cent of control.

In assay [7] the target is T3, Ephrin type-B receptor 4 (Homo sapiens) (UniProt P54760).
T3 sequence (whole entry): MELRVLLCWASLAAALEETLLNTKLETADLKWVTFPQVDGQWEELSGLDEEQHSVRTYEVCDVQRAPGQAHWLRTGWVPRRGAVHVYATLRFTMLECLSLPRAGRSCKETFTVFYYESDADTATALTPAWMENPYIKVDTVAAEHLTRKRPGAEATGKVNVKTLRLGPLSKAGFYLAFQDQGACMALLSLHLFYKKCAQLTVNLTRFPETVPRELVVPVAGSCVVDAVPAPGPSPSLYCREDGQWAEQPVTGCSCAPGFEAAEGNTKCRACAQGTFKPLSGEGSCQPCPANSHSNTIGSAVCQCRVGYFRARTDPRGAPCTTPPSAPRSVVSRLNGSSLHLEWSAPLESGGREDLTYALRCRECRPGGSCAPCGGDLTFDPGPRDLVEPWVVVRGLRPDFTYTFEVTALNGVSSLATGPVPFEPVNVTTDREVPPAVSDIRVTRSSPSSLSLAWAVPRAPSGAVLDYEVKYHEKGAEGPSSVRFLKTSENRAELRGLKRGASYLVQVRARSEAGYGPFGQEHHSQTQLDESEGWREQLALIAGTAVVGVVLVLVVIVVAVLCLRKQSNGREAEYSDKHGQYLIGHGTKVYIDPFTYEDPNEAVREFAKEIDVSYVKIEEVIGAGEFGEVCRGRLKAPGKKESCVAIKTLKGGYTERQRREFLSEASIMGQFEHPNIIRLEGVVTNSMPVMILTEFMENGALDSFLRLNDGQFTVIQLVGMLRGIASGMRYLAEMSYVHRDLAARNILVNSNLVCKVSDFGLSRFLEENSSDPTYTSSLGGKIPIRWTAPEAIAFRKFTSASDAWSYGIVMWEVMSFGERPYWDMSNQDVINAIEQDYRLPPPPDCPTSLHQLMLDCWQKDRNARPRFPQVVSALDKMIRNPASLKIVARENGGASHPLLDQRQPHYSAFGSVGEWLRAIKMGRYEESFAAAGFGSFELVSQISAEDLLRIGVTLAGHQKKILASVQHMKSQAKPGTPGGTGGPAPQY
Briefly: Inhibition of EphB4 at 0.1 uM; values are per cent of control.

Assay [8] concerns the target CDK6/cyclin D3 (Homo sapiens) (UniProt P30281+Q00534). As to the kind of experiment: Inhibition of CDK6/cyclin D3 at 0.1 uM; values are per cent of control.

In general, inhibition refers to how much of the control response was suppressed. A high value points to a strong effect. What is called residual activity is the signal under treatment as a percentage of the control signal.

Interleukin-1 receptor-associated kinase 1 (Homo sapiens), sequence (P51617 whole entry, looked up): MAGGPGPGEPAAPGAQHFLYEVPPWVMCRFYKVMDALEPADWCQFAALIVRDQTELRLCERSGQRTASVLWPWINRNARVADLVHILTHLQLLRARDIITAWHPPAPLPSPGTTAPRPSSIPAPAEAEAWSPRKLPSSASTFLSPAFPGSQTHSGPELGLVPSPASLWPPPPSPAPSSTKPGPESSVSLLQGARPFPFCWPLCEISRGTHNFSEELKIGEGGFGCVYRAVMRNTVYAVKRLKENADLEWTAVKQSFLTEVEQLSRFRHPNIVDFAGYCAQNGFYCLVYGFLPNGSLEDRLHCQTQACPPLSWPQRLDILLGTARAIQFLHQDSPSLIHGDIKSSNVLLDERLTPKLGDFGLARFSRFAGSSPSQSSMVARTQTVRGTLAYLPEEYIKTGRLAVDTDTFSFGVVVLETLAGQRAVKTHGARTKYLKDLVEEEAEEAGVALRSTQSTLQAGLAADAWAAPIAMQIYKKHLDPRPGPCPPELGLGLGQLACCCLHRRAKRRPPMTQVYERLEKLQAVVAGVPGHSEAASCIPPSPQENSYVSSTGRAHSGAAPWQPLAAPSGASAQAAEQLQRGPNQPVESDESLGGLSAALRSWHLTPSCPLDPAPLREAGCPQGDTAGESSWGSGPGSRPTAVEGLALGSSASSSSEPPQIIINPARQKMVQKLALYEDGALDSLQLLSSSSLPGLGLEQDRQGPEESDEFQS
Hepatocyte growth factor receptor (Homo sapiens), sequence (P08581 whole entry): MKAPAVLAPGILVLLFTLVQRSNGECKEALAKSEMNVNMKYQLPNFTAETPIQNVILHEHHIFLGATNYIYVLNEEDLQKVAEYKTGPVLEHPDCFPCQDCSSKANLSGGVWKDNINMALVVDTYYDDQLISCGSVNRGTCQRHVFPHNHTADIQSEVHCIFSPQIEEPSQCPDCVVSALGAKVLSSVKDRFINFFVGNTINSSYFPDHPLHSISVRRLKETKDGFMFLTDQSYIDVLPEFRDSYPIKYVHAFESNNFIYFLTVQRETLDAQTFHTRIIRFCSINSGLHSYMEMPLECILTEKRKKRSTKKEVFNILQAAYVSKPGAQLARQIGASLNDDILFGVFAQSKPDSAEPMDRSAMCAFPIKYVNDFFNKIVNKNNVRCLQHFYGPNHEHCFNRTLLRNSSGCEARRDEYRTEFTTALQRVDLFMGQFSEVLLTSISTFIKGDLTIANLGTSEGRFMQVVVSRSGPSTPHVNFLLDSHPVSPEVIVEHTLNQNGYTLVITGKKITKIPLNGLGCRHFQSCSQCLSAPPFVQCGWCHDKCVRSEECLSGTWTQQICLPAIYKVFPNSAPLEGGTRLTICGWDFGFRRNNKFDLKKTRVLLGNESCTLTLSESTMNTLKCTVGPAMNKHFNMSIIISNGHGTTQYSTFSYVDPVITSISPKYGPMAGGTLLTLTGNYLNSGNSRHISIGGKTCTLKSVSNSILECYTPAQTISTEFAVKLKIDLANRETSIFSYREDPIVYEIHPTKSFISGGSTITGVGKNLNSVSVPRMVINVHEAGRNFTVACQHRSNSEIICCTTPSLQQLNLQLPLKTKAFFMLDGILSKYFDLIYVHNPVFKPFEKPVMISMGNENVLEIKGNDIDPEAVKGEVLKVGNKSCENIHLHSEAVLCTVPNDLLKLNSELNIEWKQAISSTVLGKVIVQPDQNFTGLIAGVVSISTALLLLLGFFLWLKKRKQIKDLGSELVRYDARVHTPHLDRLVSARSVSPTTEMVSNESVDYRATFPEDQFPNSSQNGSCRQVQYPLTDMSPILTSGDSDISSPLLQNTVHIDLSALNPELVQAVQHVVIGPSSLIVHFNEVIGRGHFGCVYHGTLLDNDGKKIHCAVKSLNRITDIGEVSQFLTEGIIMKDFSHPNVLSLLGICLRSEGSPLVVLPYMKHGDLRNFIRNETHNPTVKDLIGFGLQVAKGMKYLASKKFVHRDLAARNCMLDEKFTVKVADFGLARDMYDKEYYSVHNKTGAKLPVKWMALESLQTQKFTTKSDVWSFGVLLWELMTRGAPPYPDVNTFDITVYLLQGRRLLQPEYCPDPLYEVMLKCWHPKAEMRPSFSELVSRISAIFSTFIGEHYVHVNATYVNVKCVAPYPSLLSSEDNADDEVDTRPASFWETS

In assay [1], `Cc1ccc2cc(-c3n[nH]c4ccc(NC5CCNC5)cc34)[nH]c2c1` (stereo unspecified) gave an inhibition of 7%. Further, the residual activity in assay [2] was 64%; in assay [3] it was 6%; in assay [4] it was 44%; in assay [5], 28%; in assay [6], 5%; in assay [7], 106%. Also, the residual activity in assay [8] worked out at 70%.

With `Cc1ccc2cc(-c3n[nH]c4ccc(NC5CCN(Cc6ccccc6)CC5)cc34)[nH]c2c1`, the inhibition in assay [1] is 9%. Besides, the residual activity in assay [2] was 84%; in assay [3] it was 5%; in assay [4], 78%; in assay [5] it was 115%; in assay [6], 12%; in assay [7], 101%. Moreover, the residual activity in assay [8] worked out at 80%.
